We go through three compounds from ChEMBL document CHEMBL5247599, “New β-arylchalcogeno amines with procognitive properties targeting Carbonic Anhydrases and Monoamine Oxidases” (Eur J Med Chem, 2022).

Structures are written as SMILES. Active and inactive are the calls of the source. No cut-off for these calls is given here.

In data set [1] the target is Carbonic anhydrase 14 (Homo sapiens) (UniProt Q9ULX7). Kind of data set: Binding affinity to human CA14 by phenol red dye based stopped flow CO2 hydration assay. As to conditions: filed as activator. A digest of the protocol: (§1)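 Purified recombinant human CA isoforms. CA-catalysed CO2 hydration was followed by stopped-flow with phenol red at 557 nm, taking initial rates over 10–100 s from at least six traces of the first 5–10% of reaction. Uncatalysed rates were subtracted. Activator stocks were 0.1 mM in deionised water, diluted down to 0.1 nM in assay buffer. K_A came from non-linear least-squares Michaelis–Menten fitting.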
Chain of Carbonic anhydrase 14 (Homo sapiens) (Q9ULX7 whole entry, canonical isoform): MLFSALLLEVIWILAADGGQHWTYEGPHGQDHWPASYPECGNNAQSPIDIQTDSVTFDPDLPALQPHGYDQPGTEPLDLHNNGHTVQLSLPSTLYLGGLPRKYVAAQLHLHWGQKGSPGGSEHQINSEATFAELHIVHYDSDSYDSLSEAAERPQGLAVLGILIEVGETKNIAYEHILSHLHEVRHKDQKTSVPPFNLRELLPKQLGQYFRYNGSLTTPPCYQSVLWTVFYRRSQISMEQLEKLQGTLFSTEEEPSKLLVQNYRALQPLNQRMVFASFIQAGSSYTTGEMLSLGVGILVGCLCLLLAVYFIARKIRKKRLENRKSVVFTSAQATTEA

Data set [2] is described as follows: Toxicity in C57Bl6 mouse assessed as reduction in distance travel at 50 nmol/uL administered directly into lateral ventricle by open field test. As to conditions: in vivo, icv_or_intrathecal. A digest of the protocol:
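Cannulated adult male C57Bl6 mice were placed in a 60×70 cm open-field arena 30 min after a 5 µL lateral-ventricle infusion. Total distance travelled over a 5-min session was recorded by overhead video tracking.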

Data set [3] concerns the target Carbonic anhydrase 5B, mitochondrial (Homo sapiens) (UniProt Q9Y2D0). Nature of the data set: Binding affinity to human CA5b by phenol red dye based stopped flow CO2 hydration assay. Particulars: filed as activator. A digest of the protocol:
as §1

For data set [4], the target named is Carbonic anhydrase 12 (Homo sapiens) (UniProt O43570). Nature of the data set: Binding affinity to human CA12 by phenol red dye based stopped flow CO2 hydration assay. Particulars: filed as activator. Summed up:
as §1

Data set [5] has as its target Carbonic anhydrase 6 (Homo sapiens) (UniProt P23280). Nature of the data set: Binding affinity to human CA6 by phenol red dye based stopped flow CO2 hydration assay. A digest of the protocol: as §1
Data set [6] has as its target Carbonic anhydrase 1 (Homo sapiens) (UniProt P00915). Kind of data set: Binding affinity to human CA1 by phenol red dye based stopped flow CO2 hydration assay. A digest of the protocol:
as §1

Data set [7] concerns the target Carbonic anhydrase 13 (Homo sapiens) (UniProt Q8N1Q1). Kind of data set: Binding affinity to human CA13 by phenol red dye based stopped flow CO2 hydration assay. As to conditions: filed as activator. Summed up:
as §1

Data set [8] addresses Carbonic anhydrase 2 (Homo sapiens) (UniProt P00918). Kind of data set: Binding affinity to human CA2 by phenol red dye based stopped flow CO2 hydration assay. Summed up:
as §1

Data set [9] addresses Carbonic anhydrase 9 (Homo sapiens) (UniProt Q16790). Nature of the data set: Binding affinity to human CA9 by phenol red dye based stopped flow CO2 hydration assay. Summed up:
as §1

Data set [10] has as its target Carbonic anhydrase 5A, mitochondrial (Homo sapiens) (UniProt P35218). Nature of the data set: Binding affinity to human CA5a by phenol red dye based stopped flow CO2 hydration assay. As to conditions: filed as activator. Summed up: as §1
The target in data set [11] is Carbonic anhydrase 4 (Homo sapiens) (UniProt P22748). Kind of data set: Binding affinity to human CA4 by phenol red dye based stopped flow CO2 hydration assay. As to conditions: filed as activator. A digest of the protocol:
as §1

The nature of data set [12]: Toxicity in overnight fasted C57Bl6 mouse assessed as reduction in food intake at 50 nmol/uL administered directly into lateral ventricle measured for 2 hrs. As to conditions: in vivo, icv_or_intrathecal. A digest of the protocol:
(§2)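 Overnight-fasted male C57Bl6 mice received a lateral-ventricle infusion. Food was presented 30 min later, and intake was recorded at 0.5 h intervals over 2 h as cumulative consumption corrected for body weight; n = 8–9 per group.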

The target of data set [13] is Carbonic anhydrase 3 (Homo sapiens) (UniProt P07451). Nature of the data set: Binding affinity to human CA3 by phenol red dye based stopped flow CO2 hydration assay. As to conditions: filed as activator. A digest of the protocol:
as §1

A short description of data set [14]: Toxicity in overnight fasted C57Bl6 mouse assessed as reduction in food intake at 50 nmol/uL administered directly into lateral ventricle measured for 30 mins. As to conditions: in vivo, icv_or_intrathecal, 0.5 h. Summed up: as §2
Data set [15] deals with Carbonic anhydrase 7 (Homo sapiens) (UniProt P43166). Kind of data set: Binding affinity to human CA7 by phenol red dye based stopped flow CO2 hydration assay. Particulars: filed as activator. Summed up:
as §1

In data set [16] the test system is Mus musculus. Kind of data set: Pro-cognitive activity in C57Bl6 mouse assessed as attenuation of long-term memory deficit by measuring increase in exploration time for novel juvenile at 25 nmol/uL, icv measured after 48 hrs by novel object recognition test. The format is functional, organism-based. Summed up: (§3)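 Male adult C57Bl6 mice (8–9 weeks), lateral-ventricle cannula implanted 7 days earlier. Social recognition: 10-min habituation to arena with two empty cups; 24 h later 10-min acquisition with an unfamiliar juvenile (3–4 weeks) under one wire cup. Immediately after, 5 µL i.c.v. infusion at 1 µL/min. Retention at 48 h with familiar and novel juvenile; percentage time exploring each cup (snout-to-cup contact).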

In data set [17] the test system is Mus musculus. Nature of the data set: Pro-cognitive activity in C57Bl6 mouse assessed as attenuation of long-term memory deficit by measuring increase in exploration time for novel object by measuring discrimination index at 25 nmol/uL, icv measured after 24 hrs by novel object recognition test.
In data set [18] the test system is Mus musculus. Nature of the data set: Pro-cognitive activity in C57Bl6 mouse assessed as attenuation of long-term memory deficit by measuring increase in exploration time for novel juvenile by measuring discrimination index at 50 nmol/uL, icv measured after 48 hrs by novel object recognition test. The data set is classed as functional. A digest of the protocol:
(§4)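 Social recognition in adult male C57Bl6 mice with intracerebroventricular cannulae. Habituation was 10 min with two empty cups. Twenty-four hours later, a novel 3–4-week-old juvenile was placed under one cup for 10 min of exploration, followed immediately by a 5 µL infusion at 1 µL/min. Retention 48 h later offered familiar versus novel juvenile, scoring snout-to-cup contact. DI = (tN−tF)/(tN+tF).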

Data set [19] has as its system Mus musculus. Nature of the data set: Pro-cognitive activity in C57Bl6 mouse assessed as attenuation of long-term memory deficit by measuring increase in exploration time for novel object by measuring discrimination index at 50 nmol/uL, icv measured after 24 hrs by novel object recognition test. The format is functional. A digest of the protocol: (§5)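 Novel object recognition in adult male C57Bl6 mice. Habituation was 10 min in an empty arena. Twenty-four hours later, mice explored two identical objects for 5 min, then received an immediate 5 µL lateral-ventricle infusion at 1 µL/min. A 5-min retention test with one familiar and one novel object followed 24 h later. Scores were % exploration time and DI = (tN−tF)/(tN+tF).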

Data set [20] has as its system Mus musculus. Nature of the data set: Pro-cognitive activity in C57Bl6 mouse assessed as attenuation of long-term memory deficit by measuring increase in exploration time for novel juvenile by measuring discrimination index at 25 nmol/uL, icv measured after 48 hrs by novel object recognition test. The format is functional. Summed up:
as §4

In data set [21] the test system is Mus musculus. Kind of data set: Pro-cognitive activity in C57Bl6 mouse assessed as attenuation of long-term memory deficit by measuring increase in exploration time for novel object at 50 nmol/uL, icv measured after 24 hrs by novel object recognition test. The data set is classed as functional, organism-based. Summed up:
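Male adult C57Bl6 mice (8–9 weeks), lateral-ventricle cannula implanted one week before. 10-min habituation to empty open-field arena; 24 h later, 5-min acquisition with two identical objects, followed immediately by 5 µL i.c.v. infusion at 1 µL/min. 5-min retention test 24 h after acquisition with one familiar and one novel object; percentage exploration time per object, two-way ANOVA with Bonferroni.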

For data set [22], the system named is Mus musculus. Nature of the data set: Pro-cognitive activity in C57Bl6 mouse assessed as attenuation of long-term memory deficit by measuring increase in exploration time for novel juvenile at 50 nmol/uL, icv measured after 48 hrs by novel object recognition test. The data set is classed as functional, organism-based. A digest of the protocol:
as §3

Data set [23] deals with Mus musculus. Kind of data set: Ex vivo activation of C57Bl6 mouse cortex homogenate CA assessed as increase in protein activity at 50 nmol/uL, icv measured after 30 mins by stopped flow spectrophotometric method. The format is functional, organism-based. A digest of the protocol: (§6)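 Adult male C57Bl6 mice with lateral-ventricle cannulae received 5 µL at 1 µL/min. After 30 min, cortex and hippocampus were dissected on ice, homogenised in 20 mM Hepes pH 7.5 and spun at 20000g for 30 min. Stopped-flow CO2 hydration used 0.2 mM phenol red (557 nm), 20 mM NaClO4, 20°C and 1.7–17 mM CO2. Activity is expressed as % of vehicle mean; 6 mice/group.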

The subject of data set [24] is Mus musculus. Nature of the data set: Pro-cognitive activity in C57Bl6 mouse assessed as attenuation of long-term memory deficit by measuring increase in exploration time for novel object at 25 nmol/uL, icv measured after 24 hrs by novel object recognition test. The data set is classed as functional, organism-based. Summed up:
as §5

The target of data set [25] is T1, Amine oxidase [flavin-containing] A (Homo sapiens, UniProt P21397).
T1 sequence (P21397 whole entry): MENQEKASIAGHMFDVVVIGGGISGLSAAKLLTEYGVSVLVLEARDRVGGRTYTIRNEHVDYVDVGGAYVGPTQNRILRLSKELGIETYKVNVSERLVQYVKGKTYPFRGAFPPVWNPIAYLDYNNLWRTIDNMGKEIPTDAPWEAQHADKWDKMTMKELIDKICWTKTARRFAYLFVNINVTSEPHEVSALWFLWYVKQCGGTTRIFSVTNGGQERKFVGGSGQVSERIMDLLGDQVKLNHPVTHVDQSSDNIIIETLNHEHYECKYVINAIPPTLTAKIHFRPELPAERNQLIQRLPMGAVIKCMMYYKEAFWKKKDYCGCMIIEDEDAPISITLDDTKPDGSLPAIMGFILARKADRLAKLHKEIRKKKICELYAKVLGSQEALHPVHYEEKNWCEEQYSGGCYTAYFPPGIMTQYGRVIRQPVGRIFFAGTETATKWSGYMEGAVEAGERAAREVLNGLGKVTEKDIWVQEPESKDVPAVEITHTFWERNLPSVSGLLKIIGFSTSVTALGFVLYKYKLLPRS
Kind of data set: Inhibition of human recombinant MAO-A assessed as inhibition of 4-hydroxyquinoline formation using kynuramine as substrate by fluorescence spectrophotometry analysis. Summed up: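 Recombinant human MAO-A with kynuramine as substrate. The 4-hydroxyquinoline product was quantified by fluorescence spectrophotometry, and IC50 values were determined.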

Data set [26] concerns Mus musculus. Nature of the data set: Ex vivo activation of C57Bl6 mouse hippocampus homogenate CA assessed as increase in protein activity at 50 nmol/uL, icv measured after 30 mins by stopped flow spectrophotometric method. The data set is classed as functional, organism-based. Summed up: as §6
Data set [27] has as its system Mus musculus. Kind of data set: Pro-cognitive activity in C57Bl6 mouse assessed as attenuation of long-term memory deficit by measuring increase in exploration time for novel object by measuring discrimination index at 25 nmol/uL, icv measured after 48 hrs by novel object recognition test. The data set is classed as functional.

Chain of Carbonic anhydrase 5A, mitochondrial (Homo sapiens) (P35218 whole entry): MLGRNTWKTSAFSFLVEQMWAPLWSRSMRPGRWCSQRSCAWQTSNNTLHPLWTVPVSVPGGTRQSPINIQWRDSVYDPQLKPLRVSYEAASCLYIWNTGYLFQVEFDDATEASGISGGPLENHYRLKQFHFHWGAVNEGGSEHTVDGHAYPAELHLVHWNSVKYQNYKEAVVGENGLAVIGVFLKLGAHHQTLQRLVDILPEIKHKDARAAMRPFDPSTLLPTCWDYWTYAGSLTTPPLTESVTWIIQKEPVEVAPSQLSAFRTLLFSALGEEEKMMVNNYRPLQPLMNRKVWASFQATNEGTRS
Chain of Carbonic anhydrase 5B, mitochondrial (Homo sapiens) (Q9Y2D0 whole entry): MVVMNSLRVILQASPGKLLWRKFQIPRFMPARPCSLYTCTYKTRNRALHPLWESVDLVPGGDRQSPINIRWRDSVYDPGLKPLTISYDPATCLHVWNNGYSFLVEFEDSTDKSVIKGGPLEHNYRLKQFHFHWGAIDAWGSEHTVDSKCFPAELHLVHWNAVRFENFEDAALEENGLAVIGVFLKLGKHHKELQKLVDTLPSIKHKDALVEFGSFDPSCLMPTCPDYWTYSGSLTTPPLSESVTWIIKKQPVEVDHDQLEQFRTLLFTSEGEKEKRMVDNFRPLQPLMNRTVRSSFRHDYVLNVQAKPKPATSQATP
Chain of Carbonic anhydrase 6 (Homo sapiens) (P23280 whole entry): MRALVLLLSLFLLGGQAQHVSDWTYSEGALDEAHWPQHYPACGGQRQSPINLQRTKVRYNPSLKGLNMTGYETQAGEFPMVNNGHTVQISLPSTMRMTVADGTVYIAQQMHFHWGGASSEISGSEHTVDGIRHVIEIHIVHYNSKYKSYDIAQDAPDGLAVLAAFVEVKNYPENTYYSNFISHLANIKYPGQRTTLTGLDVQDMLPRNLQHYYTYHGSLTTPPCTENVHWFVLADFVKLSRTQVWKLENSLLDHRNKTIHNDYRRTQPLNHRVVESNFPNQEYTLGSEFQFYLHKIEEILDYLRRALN
Chain of Carbonic anhydrase 7 (Homo sapiens) (P43166 whole entry): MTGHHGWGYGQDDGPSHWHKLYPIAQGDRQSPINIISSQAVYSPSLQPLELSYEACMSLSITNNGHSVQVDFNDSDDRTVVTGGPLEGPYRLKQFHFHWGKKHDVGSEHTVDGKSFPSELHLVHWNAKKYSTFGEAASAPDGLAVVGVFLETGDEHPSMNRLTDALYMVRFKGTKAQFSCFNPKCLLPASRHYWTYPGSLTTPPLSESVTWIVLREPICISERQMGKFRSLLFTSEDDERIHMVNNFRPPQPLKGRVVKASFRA
Chain of Carbonic anhydrase 1 (Homo sapiens) (P00915 2-261 limits assumed): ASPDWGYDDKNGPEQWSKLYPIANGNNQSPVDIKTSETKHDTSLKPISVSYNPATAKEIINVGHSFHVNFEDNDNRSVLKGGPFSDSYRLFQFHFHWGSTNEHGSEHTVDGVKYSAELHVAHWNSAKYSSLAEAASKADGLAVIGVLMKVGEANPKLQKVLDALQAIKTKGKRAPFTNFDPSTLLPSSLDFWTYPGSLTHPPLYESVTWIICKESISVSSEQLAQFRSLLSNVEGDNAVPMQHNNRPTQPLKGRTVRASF
Chain of Carbonic anhydrase 3 (Homo sapiens) (P07451 whole entry): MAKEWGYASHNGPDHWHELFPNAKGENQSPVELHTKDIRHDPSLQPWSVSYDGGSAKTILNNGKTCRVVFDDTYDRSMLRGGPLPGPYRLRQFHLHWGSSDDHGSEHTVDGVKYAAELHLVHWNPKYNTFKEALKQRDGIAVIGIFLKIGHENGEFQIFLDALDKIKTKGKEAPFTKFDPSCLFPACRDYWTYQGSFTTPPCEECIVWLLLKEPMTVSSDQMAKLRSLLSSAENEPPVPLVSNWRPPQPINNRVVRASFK
Chain of Carbonic anhydrase 13 (Homo sapiens) (Q8N1Q1 whole entry, looked up): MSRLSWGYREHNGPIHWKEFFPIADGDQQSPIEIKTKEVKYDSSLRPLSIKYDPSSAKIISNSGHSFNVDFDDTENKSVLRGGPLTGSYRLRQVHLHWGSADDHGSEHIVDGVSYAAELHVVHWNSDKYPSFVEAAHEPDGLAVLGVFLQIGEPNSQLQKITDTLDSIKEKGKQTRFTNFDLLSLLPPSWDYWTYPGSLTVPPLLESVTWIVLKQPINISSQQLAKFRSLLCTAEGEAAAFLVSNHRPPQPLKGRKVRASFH
Chain of Carbonic anhydrase 4 (Homo sapiens) (P22748 whole entry): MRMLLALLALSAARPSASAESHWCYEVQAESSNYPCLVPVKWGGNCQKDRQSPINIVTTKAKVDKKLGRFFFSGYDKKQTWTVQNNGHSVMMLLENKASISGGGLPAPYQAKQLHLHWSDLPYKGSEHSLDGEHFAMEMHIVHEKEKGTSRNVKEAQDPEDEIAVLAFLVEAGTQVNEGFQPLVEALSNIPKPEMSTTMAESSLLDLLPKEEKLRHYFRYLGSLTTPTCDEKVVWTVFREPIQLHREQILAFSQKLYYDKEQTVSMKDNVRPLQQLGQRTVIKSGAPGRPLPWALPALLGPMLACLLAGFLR
Chain of Carbonic anhydrase 12 (Homo sapiens) (O43570 whole entry): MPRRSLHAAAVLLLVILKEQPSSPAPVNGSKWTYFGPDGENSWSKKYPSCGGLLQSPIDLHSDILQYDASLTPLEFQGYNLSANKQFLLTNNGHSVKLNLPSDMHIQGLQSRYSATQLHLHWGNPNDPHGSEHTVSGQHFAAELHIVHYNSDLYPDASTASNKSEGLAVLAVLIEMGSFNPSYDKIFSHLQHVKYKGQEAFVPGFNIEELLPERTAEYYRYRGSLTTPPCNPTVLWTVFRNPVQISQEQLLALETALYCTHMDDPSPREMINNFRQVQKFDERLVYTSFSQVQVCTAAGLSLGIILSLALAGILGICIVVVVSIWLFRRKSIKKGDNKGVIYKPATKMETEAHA

On to `CC(N)Cc1ccccc1` (configuration not stated) [AMPHETAMINE], for which the Ka in [1] was 9.15 µM; in [3] it was 2.56 µM; in [4] it was 0.64 µM; in data set [5], above 150 µM; in [6] it was above 150 µM; in data set [7], 24.1 µM. Moreover, the Ka was above 150 µM in data set [8]; above 150 µM in [9]; 0.81 µM in [10]; 0.094 µM in [11]; 87.7 µM in data set [13]; 0.91 µM in [15]. Also, the Activity entry in data set [2], in [12] and in [14] was “Toxic” each time.
For `N[C@H](Cc1ccccc1)C(=O)O` [D-PHENYLALANINE], the result with Mus musculus [16] was inactive. Further, the Activity_index is given as 0.075 in the data set on Mus musculus [17], 0.291 in the data set with Mus musculus [18], 0.375 in the data set with Mus musculus [19] and 0.009 with Mus musculus [20]. Moreover, the outcome in the data set with Mus musculus [21] and with Mus musculus [22] was Active.
With `CC(N)C[Se]c1ccccc1` (configuration not stated), the outcome in the data set with Mus musculus [16] and in the data set with Mus musculus [24] was inactive. Moreover, the Ka in [1] was determined as 9.9 µM; in data set [3] it was 26.3 µM; in data set [4], 59.5 µM; in [5] (filed as activator), 57.2 µM; in data set [6] (filed as activator), 9.9 µM; in data set [7], 58.6 µM. Also, the Ka in data set [8] is above 100 µM; in data set [9] (filed as activator) it was 49.6 µM; in [10], 14.7 µM; in [11], 8.6 µM; in data set [13], 14.3 µM; in [15], 20.6 µM. Besides, the Activity entry in data set [2] and in data set [12] was “Non-Toxic” in each case. Moreover, the Activity_index in the data set with Mus musculus [18] is given as 0.156; in the data set with Mus musculus [19], 0.206; with Mus musculus [20], 0.011; in the data set with Mus musculus [27], 0.006. Moreover, the outcome in the data set with Mus musculus [23], with Mus musculus [21], in the data set on Mus musculus [26] and in the data set on Mus musculus [22] was Active. The IC50 in data set [25] is 9.79 µM.
